The source made the active and inactive calls. The calls are words filed in the database; no cut-off is given here.
Tests used:
B16-F10 [1] = assay: Antiproliferative activity against mouse B16F10 cells after 72 hrs by MTT assay; type: functional, cell-based; details: B16-F10, 72 h
In short: (§1)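 MTT assay on B16F10 mouse skin melanoma, MCF-7 human breast cancer and Helf human embryonic lung fibroblast cells. Doxorubicin served as reference. Values are mean ± SD of three independent experiments.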

[2] = Antiproliferative activity against HELF after 72 hrs by MTT assay; parameters: species or system Homo sapiens; in short: as §1
MCF7 = assay: Antiproliferative activity against human MCF7 cells after 72 hrs by MTT assay; type: functional, cell-based; details: MCF7, 72 h; in short: as §1
[3] = Drug uptake in mouse B16F10 cells up to 50 uM after 1 hr by fluorescence microscopic method; type: ADME, cell-based; details: b16-f10, 1 h
In short: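 Live B16F10 cells stained 1 h with the unconjugated coumarin dye at up to 50 μM as control. Intracellular fluorescence examined by microscopy.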

B16-F10 [4] = assay: Induction of mitochondrial membrane potential loss in mouse B16F10 cells at 7.5 uM after 48 hrs by JC-1 dye based flow cytometry (reference value: 1.79%); type: functional
In short: (§2)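 B16F10 cells incubated 48 h with parent acid (0, 7.5, 15, 30 μM) or probe (0, 1.5, 3.0, 6.0 μM), then stained with JC-1. Percentage of cells with collapsed mitochondrial membrane potential determined by flow cytometry.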

B16-F10 [5] = assay: Induction of apoptosis in mouse B16F10 cells assessed as increase in caspase-9 protein expression at 7.5 to 30 uM after 48 hrs by Western blot analysis; type: functional, cell-based
In short: (§3)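 B16F10 cells treated with parent acid (0, 7.5, 15, 30 μM) or probe (0, 1.5, 3.0, 6.0 μM). Bax, Bcl-2, cytochrome c, caspase 3 and caspase 9 detected by Western blot with GAPDH loading control. Band density normalized to GAPDH as relative expression. Values are mean ± SD of three independent experiments; P values for control vs treated.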

B16-F10 [6] = assay: Induction of apoptosis in mouse B16F10 cells assessed as decrease in Bcl2 protein expression at 7.5 to 30 uM after 48 hrs by Western blot analysis; type: functional, cell-based; in short: as §3
B16-F10 [7] = assay: Induction of apoptosis in mouse B16F10 cells assessed as increase in caspase-3 protein expression at 7.5 to 30 uM after 48 hrs by Western blot analysis; type: functional, cell-based; in short: as §3
B16-F10 [8] = assay: Induction of apoptosis in mouse B16F10 cells assessed as increase in Bax protein expression at 7.5 to 30 uM after 48 hrs by Western blot analysis; type: functional, cell-based; in short: as §3
B16-F10 [9] = assay: Induction of mitochondrial membrane potential loss in mouse B16F10 cells at 15 uM after 48 hrs by JC-1 dye based flow cytometry (reference value: 1.79%); type: functional; in short: as §2
B16-F10 [10] = assay: Induction of mitochondrial membrane potential loss in mouse B16F10 cells at 30 uM after 48 hrs by JC-1 dye based flow cytometry (reference value: 1.79%); type: functional; in short: as §2
B16-F10 [11] = assay: Induction of apoptosis in mouse B16F10 cells assessed as increase in cytochrome-c protein expression at 7.5 to 30 uM after 48 hrs by Western blot analysis; type: functional, cell-based; in short: as §3
[12] = Drug uptake in mouse B16F10 cell nucleus at 4 uM after 1 hr by DAPI staining based confocal laser scanning microscopic method; type: ADME, subcellular; details: b16-f10, 1 h
[13] = Drug uptake in mouse B16F10 cell lysosomes at 4 uM after 1 hr by LysoTracker staining based confocal laser scanning microscopic method; type: ADME, subcellular, Lysosome; details: b16-f10, 1 h
In short: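 Live B16F10 cells co-stained with the coumarin probe at 4 μM and LysoTracker Red, with DAPI nuclear counterstain. Imaged by confocal microscopy, probe visualized as green and lysosomes as red.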

B16-F10 [14] = assay: Induction of apoptosis in mouse B16F10 cells assessed as decrease in Bcl2 protein expression at 1.5 to 6 uM after 48 hrs by Western blot analysis; type: functional, cell-based; in short: as §3
[15] = Drug uptake in mouse B16F10 cells after 15 mins by fluorescence microscopic method; type: ADME, cell-based; details: b16-f10, 0.25 h
In short: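 Live B16F10 cells incubated with the coumarin-labelled probe (10 μM among several concentrations) over a time course. Intracellular fluorescence imaged by fluorescence microscopy. Probe excitation/emission maxima 415/475 nm.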

B16-F10 [16] = assay: Induction of apoptosis in mouse B16F10 cells assessed as increase in caspase-9 protein expression at 1.5 to 6 uM after 48 hrs by Western blot analysis; type: functional, cell-based; in short: as §3
B16-F10 [17] = assay: Induction of mitochondrial membrane potential loss in mouse B16F10 cells at 1.5 to 6 uM after 48 hrs by JC-1 dye based flow cytometry; type: functional, cell-based; in short: as §2
[18] = Drug uptake in mouse B16F10 cell mitochondria at 4 uM after 1 hr by MitoTracker dye based confocal laser scanning microscopic method; type: ADME; details: b16-f10, 1 h
In short: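 Live B16F10 cells incubated 1 h with the coumarin probe at 4 μM together with MitoTracker. Imaged by confocal laser scanning microscopy with probe excitation at 415 nm (green) and MitoTracker […] at 579 nm (red). Colocalization read from overlay of the two channels.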

[19] = Drug uptake in mouse B16F10 cells at 10 uM up to 240 mins mins by flow cytometry; type: ADME, cell-based; details: b16-f10, 4 h
In short: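 Live B16F10 cells incubated with 10 μM coumarin probe over a time course (0–120 min and beyond). Intracellular fluorescence intensity quantified by flow cytometry.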

B16-F10 [20] = assay: Induction of apoptosis in mouse B16F10 cells assessed as increase in Bax protein expression at 1.5 to 6 uM after 48 hrs by Western blot analysis; type: functional, cell-based; in short: as §3
B16-F10 [21] = assay: Induction of apoptosis in mouse B16F10 cells assessed as increase in caspase-3 protein expression at 1.5 to 6 uM after 48 hrs by Western blot analysis; type: functional, cell-based; in short: as §3
B16-F10 [22] = assay: Induction of apoptosis in mouse B16F10 cells assessed as increase in cytochrome-c protein expression at 1.5 to 6 uM after 48 hrs by Western blot analysis; type: functional, cell-based; in short: as §3

SMILES	IC50 (B16-F10 [1])	IC50 [2]	IC50 (MCF7)	further results
C=C(C)[C@@H]1CC[C@]2(C(=O)O)CC[C@]3(C)[C@H](CC[C@@H]4[C@@]5(C)CC[C@H](O)[C@@](C)(COC(=O)CCCCCNC(=O)c6cc7ccc(N(CC)CC)cc7oc6=O)[C@@H]5CC[C@]43C)[C@@H]12	12.3 µM	79.7 µM	37.8 µM	
C=C(C)[C@@H]1CC[C@]2(C(=O)O)CC[C@]3(C)[C@H](CC[C@@H]4[C@@]5(C)CC[C@H](O)[C@@](C)(COC(=O)CCC(=O)OCCNC(=O)c6cc7ccc(N(CC)CC)cc7oc6=O)[C@@H]5CC[C@]43C)[C@@H]12	10.5 µM	25.1 µM	18.1 µM	
CCN(CC)c1ccc2cc(C(=O)NCCNC(=O)CCC(=O)O)c(=O)oc2c1	> 100 µM			Drug uptake [3]: Not Active
C=C(C)[C@@H]1CC[C@]2(C(=O)O)CC[C@]3(C)[C@H](CC[C@@H]4[C@@]5(C)CC[C@H](O)[C@@](C)(COC(=O)CCC(=O)NCCOC(=O)c6cc7ccc(N(CC)CC)cc7oc6=O)[C@@H]5CC[C@]43C)[C@@H]12	11.5 µM	24 µM	19.9 µM	
C=C(C)[C@@H]1CC[C@]2(C(=O)O)CC[C@]3(C)[C@H](CC[C@@H]4[C@@]5(C)CC[C@H](O)[C@@](C)(COC(=O)CCC(=O)OCCOC(=O)c6cc7ccc(N(CC)CC)cc7oc6=O)[C@@H]5CC[C@]43C)[C@@H]12	11.8 µM	23.8 µM	19.7 µM	
C=C(C)[C@@H]1CC[C@]2(C(=O)O)CC[C@]3(C)[C@H](CC[C@@H]4[C@@]5(C)CC[C@H](O)[C@@](C)(COC(=O)CCCNC(=O)c6cc7ccc(N(CC)CC)cc7oc6=O)[C@@H]5CC[C@]43C)[C@@H]12	11.3 µM	27.8 µM	18.1 µM	
C=C(C)[C@@H]1CC[C@]2(C(=O)O)CC[C@]3(C)[C@H](CC[C@@H]4[C@@]5(C)CC[C@H](O)[C@@](C)(COC(=O)CCC(=O)OCCOCCOCCOC(=O)c6cc7ccc(N(CC)CC)cc7oc6=O)[C@@H]5CC[C@]43C)[C@@H]12	30 µM	19.4 µM	24.2 µM	
C=C(C)[C@@H]1CC[C@]2(C(=O)O)CC[C@]3(C)[C@H](CC[C@@H]4[C@@]5(C)CC[C@H](O)[C@@](C)(COC(=O)CCC(=O)OCCOCCOC(=O)c6cc7ccc(N(CC)CC)cc7oc6=O)[C@@H]5CC[C@]43C)[C@@H]12	35.5 µM	21.4 µM	30.5 µM	
C=C(C)[C@@H]1CC[C@]2(C(=O)O)CC[C@]3(C)[C@H](CC[C@@H]4[C@@]5(C)CC[C@H](O)[C@@](C)(CO)[C@@H]5CC[C@]43C)[C@@H]12	24.5 µM	31.5 µM	20.8 µM	Activity (B16-F10 [4]): 10.57%; Activity (B16-F10 [5]): Active; Activity (B16-F10 [6]): Active; Activity (B16-F10 [7]): Active; Activity (B16-F10 [8]): Active; Activity (B16-F10 [9]): 22.85%; Activity (B16-F10 [10]): 42.87%; Activity (B16-F10 [11]): Active
C=C(C)[C@@H]1CC[C@]2(C(=O)O)CC[C@]3(C)[C@H](CC[C@@H]4[C@@]5(C)CC[C@H](O)[C@@](C)(COC(=O)COCCOCCNC(=O)c6cc7ccc(N(CC)CC)cc7oc6=O)[C@@H]5CC[C@]43C)[C@@H]12	5.25 µM	10.8 µM	8.16 µM	
COc1cccc2c1C(=O)c1c(O)c3c(c(O)c1C2=O)C[C@@](O)(C(=O)CO)C[C@@H]3O[C@H]1C[C@H](N)[C@H](O)[C@H](C)O1 [DOXORUBICIN]	0.19 µM	0.21 µM	0.15 µM	
C=C(C)[C@@H]1CC[C@]2(C(=O)O)CC[C@]3(C)[C@H](CC[C@@H]4[C@@]5(C)CC[C@H](O)[C@@](C)(COC(=O)CCC(=O)NCCNC(=O)c6cc7ccc(N(CC)CC)cc7oc6=O)[C@@H]5CC[C@]43C)[C@@H]12	4.07 µM	11.7 µM	6.26 µM	Drug uptake [12]: Not Active; Drug uptake [13]: Not Active; Activity (B16-F10 [14]): Active; Drug uptake [15]: Dose-dependent effect; Activity (B16-F10 [16]): Active; Activity (B16-F10 [17]): Active; Drug uptake [18]: Active; Drug uptake [19]: Active; Activity (B16-F10 [20]): Active; Activity (B16-F10 [21]): Active; Activity (B16-F10 [22]): Active
C=C(C)[C@@H]1CC[C@]2(C(=O)O)CC[C@]3(C)[C@H](CC[C@@H]4[C@@]5(C)CC[C@H](O)[C@@](C)(COC(=O)CCC(=O)NCCCCNC(=O)c6cc7ccc(N(CC)CC)cc7oc6=O)[C@@H]5CC[C@]43C)[C@@H]12	7.77 µM	17.6 µM	9.7 µM	

Reference: ChEMBL document CHEMBL4266010, “Synthesis, Biological Evaluation of Fluorescent 23-Hydroxybetulinic Acid Probes, and Their Cellular Localization Studies” (ACS Med Chem Lett, 2018)
